Laboratory results: ChEMBL document CHEMBL1150253, “Synthesis and anti-platelet evaluation of 2-benzoylaminobenzoate analogs” (Bioorg Med Chem, 2008)

Tests used:
[1] = system: Blood; assay: Inhibition of arachidonic acid-induced platelet aggregation in human blood after 3 mins by turbidimetric assay; format: functional, tissue-based; conditions: 0.05 h
Summary of the method: (§1)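 Washed human platelets were prepared from ACD-anticoagulated blood of healthy volunteers who had taken no drugs for two weeks. They were resuspended at 3 × 10⁸/ml in Tyrode's solution with Ca²⁺ 2 mM, glucose 11.1 mM and BSA 3.5 mg/ml. Platelets were preincubated with DMSO (0.5%) or compound at 37 °C for 3 min, stirring at 1200 rpm. Inducers were arachidonic acid, collagen, U46619 or thrombin (0.1 U/ml). Aggregation was read by light transmission. IC50 is mean ± SEM, n = 3.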

[2] = system: Blood; assay: Inhibition of thrombin-induced platelet aggregation in human blood after 3 mins by turbidimetric assay; conditions: 0.05 h
[3] = system: Blood; assay: Inhibition of collagen-induced platelet aggregation in human blood after 3 mins by turbidimetric assay; conditions: 0.05 h
[4] = system: Blood; assay: Inhibition of U46619-induced platelet aggregation in human blood after 3 mins by turbidimetric assay; format: functional, tissue-based; conditions: 0.05 h; summary of the method: as §1
[5] = system: Platelet; assay: Inhibition of arachidonic acid-induced TxB2 formation in human platelet at 0.5 uM per 3 x 10^8 platelets by immunoassay; format: functional
Summary of the method: (§2)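 Washed human platelets were suspended in Tyrode's solution with Ca²⁺, glucose and BSA and preincubated with DMSO or compound at 37 °C for 3 min. Arachidonic acid was then added. After 5 min the reaction was stopped with EDTA (2 mM) plus indomethacin. Samples were centrifuged for 3 min at 13,000 rpm. Supernatant TxB2 was measured by enzyme immunoassay and expressed per 3 × 10⁸ platelets. Values are mean ± SEM, n = 3.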

[6] = system: Platelet; assay: Inhibition of arachidonic acid-induced TxB2 formation in human platelet at 1 uM per 3 x 10^8 platelets by immunoassay; format: functional; summary of the method: as §2
[7] = system: Platelet; assay: Inhibition of arachidonic acid-induced TxB2 formation in human platelet at 200 uM per 3 x 10^8 platelets by immunoassay; format: functional; summary of the method: as §2

Row | IC50 [1] | IC50 [2] | IC50 [3] | IC50 [4] | SMILES | Activity [5] | Activity [6] | Activity [7]
1 | 6 µM | > 100 µM | 11.1 µM | > 100 µM | CCCNC(=O)c1ccc(Cl)cc1NC(=O)c1ccccc1OC | – | – | –
2 | 0.12 µM | > 100 µM | 0.4 µM | > 100 µM | COc1ccc2c(c1)c(CC(=O)O)c(C)n2C(=O)c1ccc(Cl)cc1 [INDOMETHACIN] | 3.09 ng | – | –
3 | 0.9 µM | > 100 µM | 11.3 µM | – | CCCOC(=O)c1ccc(C)cc1NC(=O)c1ccccc1F | – | – | –
4 | 2 µM | > 100 µM | 2.9 µM | – | CCCOC(=O)c1ccc([N+](=O)[O-])cc1NC(=O)c1ccccc1Cl | – | – | –
5 | 2.2 µM | > 100 µM | 8.3 µM | > 100 µM | CCCOC(=O)c1ccc(Cl)cc1NC(=O)c1ccccc1C | – | – | –
6 | 3.4 µM | > 100 µM | 1.1 µM | > 100 µM | CCCCNC(=O)c1ccc(Cl)cc1NC(=O)c1ccccc1Cl | – | – | –
7 | 10.4 µM | > 100 µM | 62.5 µM | – | CCCOC(=O)c1ccc(C)cc1NC(=O)c1ccccc1OC | – | – | –
8 | 4.9 µM | > 100 µM | 46.4 µM | > 100 µM | CCOC(=O)c1ccc(Cl)cc1NC(=O)c1ccccc1OC | – | – | –
9 | 7.1 µM | > 100 µM | 50.4 µM | > 100 µM | CCCCOC(=O)c1ccc(Cl)cc1NC(=O)c1ccccc1Br | – | – | –
10 | 1.9 µM | > 100 µM | 8.7 µM | > 100 µM | CCCNC(=O)c1ccc(Cl)cc1NC(=O)c1ccccc1F | – | – | –
11 | 3 µM | > 100 µM | 32.1 µM | > 100 µM | CCCCOC(=O)c1ccc(Cl)cc1NC(=O)c1ccccc1F | – | – | –
12 | 2.1 µM | > 100 µM | 19.5 µM | > 100 µM | CCCCOC(=O)c1ccc(Cl)cc1NC(=O)c1ccccc1Cl | – | – | –
13 | 3.8 µM | > 100 µM | 20.1 µM | > 100 µM | CCOC(=O)c1ccc(Cl)cc1NC(=O)c1ccccc1F | – | – | –
14 | > 100 µM | > 100 µM | > 100 µM | – | CCCOC(=O)c1ccc([N+](=O)[O-])cc1NC(=O)c1ccccc1OC | – | – | –
15 | 4.9 µM | > 100 µM | 15.9 µM | > 100 µM | CCOC(=O)c1ccc(Cl)cc1NC(=O)c1ccccc1C | – | – | –
16 | 0.9 µM | > 100 µM | – | > 100 µM | CCOC(=O)c1ccc(Cl)cc1NC(=O)c1c(F)cccc1F | – | – | –
17 | 5.8 µM | > 100 µM | 20.1 µM | – | CCCOC(=O)c1ccc(C)cc1NC(=O)c1ccccc1C | – | – | –
18 | 1.6 µM | > 100 µM | 11.6 µM | > 100 µM | CCCOC(=O)c1ccc(Cl)cc1NC(=O)c1ccccc1F | – | – | –
19 | 82.2 µM | > 100 µM | 8.51 µM | > 100 µM | CC(C)OC(=O)c1ccc(Cl)cc1NC(=O)c1ccccc1Cl | – | – | –
20 | > 100 µM | > 100 µM | 36.7 µM | > 100 µM | CC(C)OC(=O)c1ccc(Cl)cc1NC(=O)c1ccccc1F | – | – | –
21 | 2.5 µM | > 100 µM | 4.9 µM | – | CCCOC(=O)c1ccc([N+](=O)[O-])cc1NC(=O)c1ccccc1Br | – | – | –
22 | 3.3 µM | > 100 µM | 16.7 µM | – | CCCOC(=O)c1ccc(F)cc1NC(=O)c1ccccc1Br | – | – | –
23 | 12.6 µM | > 100 µM | 3.4 µM | > 100 µM | COC(=O)c1ccc(Cl)cc1NC(=O)c1c(Cl)cccc1Cl | – | – | –
24 | 3.5 µM | > 100 µM | 2.2 µM | > 100 µM | CCCCNC(=O)c1ccc(Cl)cc1NC(=O)c1ccccc1F | – | – | –
25 | 4.7 µM | > 100 µM | 76.2 µM | > 100 µM | CCCCOC(=O)c1ccc(Cl)cc1NC(=O)c1ccccc1C | – | – | –
26 | 2.9 µM | > 100 µM | 1 µM | > 100 µM | CCCNC(=O)c1ccc(Cl)cc1NC(=O)c1c(F)cccc1F | – | – | –
27 | 1.5 µM | > 100 µM | 21.8 µM | > 100 µM | CCCCOC(=O)c1ccc(Cl)cc1NC(=O)c1c(F)cccc1F | – | – | –

Row | IC50 [1] | IC50 [2] | IC50 [3] | IC50 [4] | SMILES | Activity [5] | Activity [6] | Activity [7]
28 | > 100 µM | > 100 µM | 28.8 µM | > 100 µM | CC(C)OC(=O)c1ccc(Cl)cc1NC(=O)c1c(F)cccc1F | – | – | –
29 | 0.7 µM | > 100 µM | 2.3 µM | > 100 µM | CCCOC(=O)c1ccc(Cl)cc1NC(=O)c1ccccc1Cl | 62.56 ng | 32.52 ng | –
30 | 4.7 µM | > 100 µM | 3.5 µM | – | CCCOC(=O)c1ccc([N+](=O)[O-])cc1NC(=O)c1ccccc1F | – | – | –
31 | 150 µM | > 100 µM | 153 µM | > 100 µM | CC(=O)Oc1ccccc1C(=O)O [ASPIRIN] | – | – | 26.68 ng
32 | 2 µM | > 100 µM | 25.1 µM | – | CCCOC(=O)c1ccc(F)cc1NC(=O)c1ccccc1C | – | – | –
33 | 68.3 µM | > 100 µM | 32.3 µM | > 100 µM | CCOC(=O)c1ccc(Cl)cc1NC(=O)c1c(Cl)cccc1Cl | – | – | –
34 | 1.6 µM | > 100 µM | 9.3 µM | – | CCCOC(=O)c1ccc(F)cc1NC(=O)c1ccccc1Cl | – | – | –
35 | 3.6 µM | > 100 µM | 13.9 µM | > 100 µM | CCOC(=O)c1ccc(Cl)cc1NC(=O)c1ccccc1Br | – | – | –
36 | 3.4 µM | > 100 µM | 4.1 µM | > 100 µM | CCCNC(=O)c1ccc(Cl)cc1NC(=O)c1ccccc1Cl | – | – | –
37 | 31.5 µM | > 100 µM | 33.2 µM | – | CCCOC(=O)c1ccc(F)cc1NC(=O)c1ccccc1OC | – | – | –
38 | 0.5 µM | 48.8 µM | – | > 100 µM | CCCOC(=O)c1ccc(Cl)cc1NC(=O)c1c(F)cccc1F | 45.47 ng | 7.74 ng | –
39 | 3.5 µM | > 100 µM | 1 µM | > 100 µM | CCCCNC(=O)c1ccc(Cl)cc1NC(=O)c1c(F)cccc1F | – | – | –
40 | 1.6 µM | – | 7.8 µM | – | CCCOC(=O)c1ccc(C)cc1NC(=O)c1ccccc1Cl | – | – | –
41 | 1 µM | > 100 µM | 7.6 µM | > 100 µM | CCOC(=O)c1ccc(Cl)cc1NC(=O)c1ccccc1Cl | – | – | –
42 | 8.4 µM | > 100 µM | 10.3 µM | > 100 µM | CCCNC(=O)c1ccc(Cl)cc1NC(=O)c1ccccc1C | – | – | –
43 | 1.6 µM | > 100 µM | 14.5 µM | – | CCCOC(=O)c1ccc(F)cc1NC(=O)c1ccccc1F | – | – | –
44 | 3.5 µM | > 100 µM | 9.5 µM | > 100 µM | CCCOC(=O)c1ccc(Cl)cc1NC(=O)c1ccccc1Br | – | – | –
45 | 21.1 µM | – | 36.1 µM | – | CCOC(=O)c1ccc(F)cc1NC(=O)c1ccccc1C | – | – | –
46 | 4.1 µM | – | 11 µM | – | CCOC(=O)c1ccc(F)cc1NC(=O)c1ccccc1Cl | – | – | –
47 | 3.1 µM | – | 27.3 µM | – | CCCOC(=O)c1ccc(C)cc1NC(=O)c1ccccc1Br | – | – | –
48 | > 100 µM | > 100 µM | > 100 µM | > 100 µM | CCCCOC(=O)c1ccc(Cl)cc1NC(=O)c1ccccc1OC | – | – | –
49 | 0.7 µM | > 100 µM | – | > 100 µM | COC(=O)c1ccc(Cl)cc1NC(=O)c1c(F)cccc1F | 61.18 ng | 29.48 ng | –
50 | 23.4 µM | > 100 µM | > 100 µM | > 100 µM | CCCOC(=O)c1ccc(Cl)cc1NC(=O)c1ccccc1OC | – | – | –
51 | > 100 µM | > 100 µM | > 100 µM | > 100 µM | CCCCOC(=O)c1ccc(Cl)cc1NC(=O)c1c(Cl)cccc1Cl | – | – | –
52 | 4.7 µM | > 100 µM | 8 µM | – | CCCOC(=O)c1ccc([N+](=O)[O-])cc1NC(=O)c1ccccc1C | – | – | –
53 | 38.4 µM | > 100 µM | 29.7 µM | > 100 µM | CCCOC(=O)c1ccc(Cl)cc1NC(=O)c1c(Cl)cccc1Cl | – | – | –
54 | 1.5 µM | > 100 µM | 3.4 µM | > 100 µM | CCCNC(=O)c1ccc(Cl)cc1NC(=O)c1ccccc1Br | – | – | –
